Rows were chosen to be rich in hits. Some 4.1% of all compounds tested hit in one or more screens of this group.
hERG protect = shields human hERG channel from block by proarrhythmic agents | Q12809 | CHO-hERG, FluxOR thallium flux, dofetilide IC70 present | activation (rescue from dofetilide block), less the hit threshold, % at 10 µM | 310,000 compounds, 0.51% hits | AID 1511;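 active = activation above the mean of controls blocked by dofetilide plus 5 SD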;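 also: thallium influx through hERG after potassium depolarization seen as dye fluorescence rise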
KCNK3 block = human KCNK3 channel inhibition, primary screen; 340,000 compounds, 0.84% hits; B-score at 10 µM; CHO-KCNK3 thallium flux, FluxOR fluorescence; active compounds read low; AID 602410; O14649;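 active = B-score under library mean minus 4 SD, starting fluorescence ratio at most library mean plus 5 SD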;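 also: more negative B-score means stronger inhibition of thallium flux through KCNK3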
Target sequence (O14649 whole entry, looked up): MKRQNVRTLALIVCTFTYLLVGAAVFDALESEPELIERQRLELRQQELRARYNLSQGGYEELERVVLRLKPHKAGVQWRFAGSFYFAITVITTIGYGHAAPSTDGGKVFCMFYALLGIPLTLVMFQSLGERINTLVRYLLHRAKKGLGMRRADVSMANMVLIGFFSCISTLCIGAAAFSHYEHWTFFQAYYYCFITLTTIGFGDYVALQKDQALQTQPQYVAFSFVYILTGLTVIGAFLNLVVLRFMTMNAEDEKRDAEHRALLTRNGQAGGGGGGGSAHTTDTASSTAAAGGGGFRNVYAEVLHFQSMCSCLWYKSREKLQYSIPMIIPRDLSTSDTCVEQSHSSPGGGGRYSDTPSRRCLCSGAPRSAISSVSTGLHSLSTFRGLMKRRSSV
KCNQ1 act = potentiates or activates the human KCNQ1 potassium channel. CHO-K1 KCNQ1, thallium flux FluxOR fluorescence; active compounds read high. 310,000 compounds, 0.35% hits. P51787. B-score at 10 µM. AID 2648;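 active = fluorescence ratio B-score, a plate-corrected score, at least three library SD, with initial intensity B-score within 5 SD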
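System: Stable KCNQ1 CHO-K1 line | Incubation: 90 min dye loading and 20 min compound exposure, both at room temperature | Measure: Ratio B score | Medium: Assay buffer for compound exposure, DMSO matched across wells | Compound dosing: Single-concentration screen | Probe or stimulus: K+/Tl+ depolarizing stimulus | Measured by: Kinetic FluxOR fluorescence, 10 s baseline plus 110 s post-stimulus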
Cl transport mod = modulates chloride dependent transport by human KCC2; KCC2 cells, thallium flux FluoZin-2 fluorescence; B-score of Tl+ flux slope (higher = more flux/activation; lower = inhibition) at 10 µM; 190,000 compounds, 2.2% hits; Q9H2X9;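 active = thallium flux slope and its plate-corrected score both differing from the plate sample mean at a set confidence after two filtering rounds, in either direction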;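 also: slope of fluorescence scaled to starting intensity during 10 to 20 s after thallium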
KCNK9 inh = blocks the human KCNK9 two-pore domain potassium channel | 310,000 compounds, 1.2% hits | HEK293 KCNK9, FluxOR thallium flux fluorescence; active compounds read low | AID 488922 | B-score at 10 µM | Q9NPC2;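 active = ratio B-score over 3 SD below the library mean, with starting fluorescence within 5 SD of its mean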;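 also: negative B-score means less thallium flux so channel inhibition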
Target sequence (Q9NPC2 whole entry, looked up, the tested form may be a part): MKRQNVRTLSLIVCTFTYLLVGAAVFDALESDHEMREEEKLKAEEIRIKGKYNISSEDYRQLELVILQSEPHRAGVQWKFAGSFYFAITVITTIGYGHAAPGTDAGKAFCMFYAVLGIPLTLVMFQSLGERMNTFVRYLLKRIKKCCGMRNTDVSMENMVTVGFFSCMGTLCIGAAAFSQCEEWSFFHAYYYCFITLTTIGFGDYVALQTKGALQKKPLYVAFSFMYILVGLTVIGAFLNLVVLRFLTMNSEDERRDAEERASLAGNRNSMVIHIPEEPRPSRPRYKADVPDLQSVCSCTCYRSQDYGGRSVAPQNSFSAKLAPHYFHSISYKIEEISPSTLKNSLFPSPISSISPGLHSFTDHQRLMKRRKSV
KCNQ1 block = blocks the human KCNQ1 potassium channel; CHO-K1 KCNQ1, FluxOR thallium flux fluorescence; active compounds read high; B-score at 10 µM; 310,000 compounds, 1.3% hits; AID 2642;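 active = compounds whose thallium flux B-score, printed positive for inhibition, exceeds three library SD while starting fluorescence stays within three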;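 also: channel opened by potassium depolarization with thallium stimulus after 20 min compound exposure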
Large screens that a line does not name were inactive.

O=C(/C=C/NNC(=O)c1ccccc1)c1ccc(Br)cc1	Cl transport mod 8.8
COc1ccc(Cl)cc1C(=O)NCCN(C)C	hERG protect 6.8
O=C(c1cccc(S(=O)(=O)N2CCCC2)c1)N1CCN(S(=O)(=O)c2cccc(Cl)c2)CC1	none (no result: hERG protect, KCNQ1 act, Cl transport mod, KCNK9 inh, KCNQ1 block)
Cc1cccc(NC(=O)CCc2ccccc2)c1C	none (no result: Cl transport mod)
C/C(=N\NC(=O)c1cccc(F)c1)c1ccc(Br)s1	KCNQ1 act 11 (no result: Cl transport mod)
COc1cccc2sc(Nc3nc(-c4ccccn4)cs3)nc12	hERG protect 24, KCNQ1 act 33, KCNK9 inh -6.9 (no result: Cl transport mod)
Cc1cc(C)c(C#N)c(N2CCN(CCOc3ccc(Cl)cc3)CC2)n1	none
COc1cccc(CNC(=O)c2cc(S(=O)(=O)N3CCOCC3)ccc2N2CCCC2)c1	none (no result: hERG protect, KCNQ1 act, Cl transport mod, KCNK9 inh, KCNQ1 block)
CCOc1cccc(C(=O)NC(=S)Nc2ccccc2)c1	Cl transport mod 19
COc1ccc(OC)c(COC(=O)c2cccc(S(=O)(=O)N3CCCCC3)c2)c1	KCNK3 block -8.8 (no result: hERG protect, KCNQ1 act, Cl transport mod, KCNK9 inh, KCNQ1 block)
O=C(Nc1ccc(C(=O)O)cc1)/C(=C\c1ccc2c(c1)OCO2)NC(=O)c1ccc(Br)cc1	KCNQ1 act 10
CCOC(=O)c1ccccc1NC(=O)Cn1c(-c2nonc2N)nc2ccccc21	KCNK9 inh -7.6
CC(=O)Nc1ccc(NC(=O)CSc2ccccn2)cc1	none
CCCCCCc1cc2cc(-c3nnc(-c4ccccc4OC)o3)c(=O)oc2cc1O	KCNQ1 block 8
O=C(CC(=O)c1ccccc1)CS(=O)(=O)c1ccccc1	none (no result: hERG protect, KCNQ1 act, Cl transport mod, KCNK9 inh, KCNQ1 block)
CC1CCCN(C(=O)COC(=O)Cn2cnc3ccccc32)C1 (centres undefined)	none (no result: hERG protect, KCNQ1 act, Cl transport mod, KCNK9 inh, KCNQ1 block)
CC(NCC(O)COCCC12CC3CC(CC(C3)C1)C2)c1ccccc1 (centres undefined)	KCNQ1 block 8
NNC(=S)NC1CCCCCCCCCCC1	KCNQ1 block 8
CN(/N=C/c1cc(Cl)cc(Cl)c1O)C(=S)NC(C)(C)C	KCNQ1 block 13 (no result: Cl transport mod)
CCCCN(CCCC)C(=S)NC(=O)c1ccccc1Cl	hERG protect 65, KCNQ1 act 57, Cl transport mod 65
S=c1nc2[nH]c3ccccc3c2n[nH]1	none (no result: hERG protect, KCNQ1 act, Cl transport mod, KCNK9 inh, KCNQ1 block)
COc1cc(/C=N/NS(=O)(=O)c2ccc(C)c([N+](=O)[O-])c2)ccc1O	none
COc1ccc(NC(=O)CSc2ccc(-c3cccs3)nn2)c(OC)c1	none
Nc1ncnc2c1ncn2[C@@H]1O[C@H](CNC(=O)[C@H]2CCC(=O)N2)[C@@H](O)[C@H]1O	none (no result: hERG protect, KCNQ1 act, Cl transport mod, KCNK9 inh, KCNQ1 block)
O=C1C=C(O)C(n2cncn2)C(c2ccc(F)cc2)C1 (centres undefined)	hERG protect 5.2
O=C(Cc1cccs1)NNC(=O)C12CC3CC(CC(C3)C1)C2	none
COc1ccc(C(=O)Cn2nc(CNc3ccc(Br)cc3)[n+]3c2CCCCC3)cc1	none
CCCC(=O)Nc1cccc(C(=O)Nc2ccccc2OCC)c1	KCNK9 inh -7.8 (no result: KCNK3 block)
COc1ccc2ccc(=O)oc2c1CC(=O)C(C)C	none (no result: hERG protect, KCNQ1 act, Cl transport mod, KCNK9 inh, KCNQ1 block)
CCN(C(=O)CCc1nc(-c2ccc(OC)cc2)no1)c1cc(OC)ccc1OC	KCNK9 inh -7.55
CCN(CC)S(=O)(=O)c1cccc(C(=O)/C=C2/N(C)c3ccccc3C2(C)C)c1	KCNK9 inh -7.71
COc1ccc(/C=N\NC(=O)c2ccccc2Br)cc1COc1c(F)c(F)cc(F)c1F	KCNQ1 block 6 (no result: Cl transport mod)
CC[n+]1c(/C=C2\C=C(C)CC(C)C2)sc2ccccc21 (centres undefined)	KCNQ1 block 6
Cc1nnc(SCc2ccc(F)cc2)n1NC/C=C/c1ccccc1	Cl transport mod -4.7
CCN1CCSc2ccc(C(=O)NCc3ccccc3C)cc21	none (no result: Cl transport mod)
Cc1ccc(S(=O)(=O)N(Cc2ccc(F)cc2)Cc2ccco2)cc1	KCNQ1 block 6
Cc1ccc(S(=O)(=O)/N=C(/Nc2ccc([N+](=O)[O-])cc2[N+](=O)[O-])c2ccccc2)cc1	none (no result: hERG protect, KCNQ1 act, Cl transport mod, KCNK9 inh, KCNQ1 block)
CCOc1ccc(Br)cc1S(=O)(=O)Nc1cccc(S(=O)(=O)N2CCOCC2)c1	none (no result: hERG protect, KCNQ1 act, Cl transport mod, KCNK9 inh, KCNQ1 block)
CN(C)c1ccc(C(=O)/C=C/c2ccccc2)cc1	none
COc1ccc(NCC(=O)N/N=C(\C)c2cc3ccccc3o2)cc1	none
CCN(CC)CCn1c(N)cc(=O)[nH]c1=O	none
CCC(=O)Nc1cc(-c2nn3c(C)nnc3s2)ccc1C	KCNQ1 act 8
Cc1cc(C)nc(-n2nc(C)c(Br)c2Nc2ccc(Br)cc2)n1	none
Cc1cc(C)n2nc(C(=O)OCC(=O)N3CCC3)nc2n1	hERG protect 5.3
COc1nc(Nc2ccc([N+](=O)[O-])cc2)nc(NC2CCCCC2)n1	KCNK9 inh -7.1
Cc1ccc(CC(NC(=O)C2CCCCC2)C(=O)O)cc1 (centres undefined)	none (no result: hERG protect, KCNQ1 act, Cl transport mod, KCNK9 inh, KCNQ1 block)
CCOc1cccc(C(=O)Nc2ccc3oc(Cc4ccc(Cl)cc4)nc3c2)c1	KCNQ1 block 6
COc1ccc(Cn2nnnc2C(C(C)C)N(Cc2ccco2)Cc2cccs2)cc1 (centres undefined)	KCNK9 inh -7.6
O=C(O)CC(NC(=O)C1CCCCC1)c1cc([N+](=O)[O-])ccc1Cl (centres undefined)	KCNQ1 block 12
Cc1ccc(NNC(=O)c2cc(C(C)(C)C)nn2Cc2ccccc2)cc1	none
CCOC(=O)C1CCN(C(=O)COC(=O)Cc2ccc(Cl)cc2)CC1	none (no result: Cl transport mod)
Cc1cnccc1CN(C)Cc1cn(C)nc1-c1cccc(Cl)c1	none
N#C/C(=C/c1ccc(Sc2nc3ccccc3[nH]2)o1)c1cccc(Br)c1	KCNK3 block -10.2
COc1ccc(N2CCN(S(=O)(=O)c3c(C)nc4scc(C)n4c3=O)CC2)cc1	none (no result: Cl transport mod)
COc1ccccc1NNC(=O)c1cc(C(C)(C)C)nn1Cc1ccccc1	KCNQ1 block 6
COc1ccc(CN2CC(C(N)=O)Oc3ccccc32)cc1F (centres undefined)	none (no result: Cl transport mod)
c1coc(-c2nnc3n2C2(CCCC2)Cc2ccccc2-3)c1	none
C=CCn1c(=O)c(C(=O)NCc2ccc(Cl)cc2)c(O)c2ccccc21	KCNQ1 block 7 (no result: Cl transport mod)
COc1ccc(C2(C)NC(=O)NC2=O)cc1OC (centres undefined)	none (no result: Cl transport mod)
CCCCNc1c(-c2cccc(-c3ccc(OC)cc3)c2)nc2cc(C)ccn12	KCNK3 block -8.74 (no result: hERG protect, KCNQ1 act, Cl transport mod, KCNK9 inh, KCNQ1 block)
Cc1c(C(=O)NCCSCc2c(F)cccc2Cl)cnn1-c1ccc(F)cc1	none
Cc1ccc(Oc2ccc(NC(=O)Cn3ccsc3=N)cc2)cc1	KCNQ1 act 22
Cc1cc(C=O)c2c(c1)C=CC1(Oc3ccccc3C(=O)N1C)O2 (centres undefined)	hERG protect 20.7 (no result: KCNK3 block)
O=C(c1cc(COc2ccc(F)cc2Cl)on1)N1CCCC(c2ccccc2)C1 (centres undefined)	none
